Active and inactive are the calls of the source. The calls are words filed in the database; no cut-off is given here.
Key:
[1] = tested on: Sarcoma-180; assay: Antitumor activity against mouse Sarcoma 180 cells allografted in Swiss mouse assessed as survival time at 150 mg/kg, ip three doses were given at 24 hrs interval starting 24 hrs after allograft injection relative to control; type: functional; details: route intraperitoneal
Method in brief: (§1)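 Swiss mice inoculated ip with 10^6 ascitic sarcoma 180 cells. Compound given ip daily ×3 at 24-h intervals, starting 24 h after inoculation. Controls received isotonic saline on the same schedule; 6 mice per group. Mice alive at 60 days counted as 60 days in mean survival (±SD).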

[2] = tested on: Sarcoma-180; assay: Antitumor activity against mouse Sarcoma 180 cells allografted in Swiss mouse at 150 mg/kg, ip three doses were given at 24 hrs interval starting 24 hrs after allograft injection relative to control; type: functional; details: route intraperitoneal
Method in brief: (§2)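 Swiss mice received 10^6 ascitic sarcoma 180 cells ip, then three ip doses 24 h apart starting at 24 h. Controls got isotonic salt solution on the same schedule. T/C% is mean survival time of treated over controls (6 mice per group).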

[3] = Acute toxicity in single ip dosed Swiss mouse assessed as death up to 5 days; type: organism-based; details: in vivo
Method in brief: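 Male Swiss mice given one ip dose. LD50 taken as the single dose killing 50% of animals within 5 days.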

[4] = tested on: Sarcoma-180; assay: Antitumor activity against mouse Sarcoma 180 cells allografted in Swiss mouse assessed as survival at 150 mg/kg, ip three doses were given at 24 hrs interval starting 24 hrs after allograft injection measured after 5 days; type: functional, organism-based; parameters: dose 150 mg/kg
Method in brief: (§3)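 Swiss mice were injected ip with 10^6 ascitic sarcoma 180 cells. Three daily ip doses followed, the first 24 h after cell injection. The read-out was the number of mice surviving at 5 days, out of 6 treated.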

[5] = tested on: Sarcoma-180; assay: Antitumor activity against mouse Sarcoma 180 cells allografted in Swiss mouse assessed as weight gain at 150 mg/kg, ip three doses were given at 24 hrs interval starting 24 hrs after allograft injection measured after 3 days relative to control; type: functional; details: route intraperitoneal
Method in brief: (§4)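 Ascitic sarcoma 180 model in Swiss mice: 10^6 cells ip, then three ip doses at 24-h intervals beginning 24 h later. Mice were weighed 1 day after cell injection and again 3 days later (24 h after the third dose). Percent weight gain of treated mice was compared with saline-treated controls on the same schedule.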

[6] = tested on: Sarcoma-180; assay: Antitumor activity against mouse Sarcoma 180 cells allografted in Swiss mouse assessed as cure at 150 mg/kg, ip three doses were given at 24 hrs interval starting 24 hrs after allograft injection measured after 60 days; type: functional, organism-based; parameters: dose 150 mg/kg
Method in brief: (§5)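 Swiss mice given 10^6 ascitic sarcoma 180 cells ip. Starting 24 h later, three ip doses were given 24 h apart. Controls got isotonic salt solution on the same schedule. A cure was a mouse alive with no evidence of cancer cells 60 days after cell injection, reported per 6 mice.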

[7] = Redox potential of the compound in alcohol-water solution; details: buffer
[8] = tested on: Sarcoma-180; assay: Antitumor activity against mouse Sarcoma 180 cells allografted in Swiss mouse assessed as survival time at 20 mg/kg, ip three doses were given at 24 hrs interval starting 24 hrs after allograft injection relative to control; type: functional; details: route intraperitoneal; method in brief: as §1
[9] = tested on: Sarcoma-180; assay: Antitumor activity against mouse Sarcoma 180 cells allografted in Swiss mouse at 20 mg/kg, ip three doses were given at 24 hrs interval starting 24 hrs after allograft injection relative to control; type: functional; details: route intraperitoneal; method in brief: as §2
[10] = tested on: Sarcoma-180; assay: Antitumor activity against mouse Sarcoma 180 cells allografted in Swiss mouse assessed as weight gain at 20 mg/kg, ip three doses were given at 24 hrs interval starting 24 hrs after allograft injection measured after 3 days relative to control; type: functional; details: route intraperitoneal; method in brief: as §4
[11] = Half life of the compound in water at pH 7 at 25 degC by spectrophotometry; type: physicochemical
Method in brief: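 Compound dissolved in absolute ethanol, then diluted into 0.01 M Tris buffer brought to pH 7 with HCl, 25 °C. Absorbance at λmax followed over hours or days; log absorbance vs time fitted by least squares, rate constant and half-time taken from the slope.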

[12] = tested on: Sarcoma-180; assay: Antitumor activity against mouse Sarcoma 180 cells allografted in Swiss mouse assessed as survival at 20 mg/kg, ip three doses were given at 24 hrs interval starting 24 hrs after allograft injection measured after 5 days; type: functional, organism-based; parameters: dose 20 mg/kg; method in brief: as §3
[13] = tested on: Sarcoma-180; assay: Antitumor activity against mouse Sarcoma 180 cells allografted in Swiss mouse assessed as cure at 20 mg/kg, ip three doses were given at 24 hrs interval starting 24 hrs after allograft injection measured after 60 days; type: functional, organism-based; parameters: dose 20 mg/kg; method in brief: as §5
[14] = tested on: Sarcoma-180; assay: Antitumor activity against mouse Sarcoma 180 cells allografted in Swiss mouse assessed as survival time at 3 mg/kg, ip three doses were given at 24 hrs interval starting 24 hrs after allograft injection relative to control; type: functional; details: route intraperitoneal; method in brief: as §1
[15] = tested on: Sarcoma-180; assay: Antitumor activity against mouse Sarcoma 180 cells allografted in Swiss mouse at 3 mg/kg, ip three doses were given at 24 hrs interval starting 24 hrs after allograft injection relative to control; type: functional; details: route intraperitoneal; method in brief: as §2
[16] = tested on: Sarcoma-180; assay: Antitumor activity against mouse Sarcoma 180 cells allografted in Swiss mouse assessed as survival at 3 mg/kg, ip three doses were given at 24 hrs interval starting 24 hrs after allograft injection measured after 5 days; type: functional, organism-based; parameters: dose 3 mg/kg; method in brief: as §3
[17] = tested on: Sarcoma-180; assay: Antitumor activity against mouse Sarcoma 180 cells allografted in Swiss mouse assessed as weight gain at 3 mg/kg, ip three doses were given at 24 hrs interval starting 24 hrs after allograft injection measured after 3 days relative to control; type: functional; details: route intraperitoneal; method in brief: as §4
[18] = tested on: Sarcoma-180; assay: Antitumor activity against mouse Sarcoma 180 cells allografted in Swiss mouse assessed as survival time at 10 mg/kg, ip three doses were given at 24 hrs interval starting 24 hrs after allograft injection relative to control; type: functional; details: route intraperitoneal; method in brief: as §1
[19] = tested on: Sarcoma-180; assay: Antitumor activity against mouse Sarcoma 180 cells allografted in Swiss mouse at 10 mg/kg, ip three doses were given at 24 hrs interval starting 24 hrs after allograft injection relative to control; type: functional; details: route intraperitoneal; method in brief: as §2
[20] = tested on: Sarcoma-180; assay: Antitumor activity against mouse Sarcoma 180 cells allografted in Swiss mouse assessed as weight gain at 10 mg/kg, ip three doses were given at 24 hrs interval starting 24 hrs after allograft injection measured after 3 days relative to control; type: functional; details: route intraperitoneal; method in brief: as §4
[21] = tested on: Sarcoma-180; assay: Antitumor activity against mouse Sarcoma 180 cells allografted in Swiss mouse assessed as survival at 10 mg/kg, ip three doses were given at 24 hrs interval starting 24 hrs after allograft injection measured after 5 days; type: functional, organism-based; parameters: dose 10 mg/kg; method in brief: as §3
[22] = tested on: Sarcoma-180; assay: Antitumor activity against mouse Sarcoma 180 cells allografted in Swiss mouse assessed as cure at 10 mg/kg, ip three doses were given at 24 hrs interval starting 24 hrs after allograft injection measured after 60 days; type: functional, organism-based; parameters: dose 10 mg/kg; method in brief: as §5
[23] = tested on: Sarcoma-180; assay: Antitumor activity against mouse Sarcoma 180 cells allografted in Swiss mouse assessed as survival time at 15 mg/kg, ip three doses were given at 24 hrs interval starting 24 hrs after allograft injection relative to control; type: functional; details: route intraperitoneal; method in brief: as §1
[24] = tested on: Sarcoma-180; assay: Antitumor activity against mouse Sarcoma 180 cells allografted in Swiss mouse at 15 mg/kg, ip three doses were given at 24 hrs interval starting 24 hrs after allograft injection relative to control; type: functional; details: route intraperitoneal; method in brief: as §2
[25] = tested on: Sarcoma-180; assay: Antitumor activity against mouse Sarcoma 180 cells allografted in Swiss mouse assessed as survival at 15 mg/kg, ip three doses were given at 24 hrs interval starting 24 hrs after allograft injection measured after 5 days; type: functional, organism-based; parameters: dose 15 mg/kg; method in brief: as §3
[26] = tested on: Sarcoma-180; assay: Antitumor activity against mouse Sarcoma 180 cells allografted in Swiss mouse assessed as weight gain at 15 mg/kg, ip three doses were given at 24 hrs interval starting 24 hrs after allograft injection measured after 3 days relative to control; type: functional; details: route intraperitoneal; method in brief: as §4

Row | SMILES | Survival [1] | T/C [2] | LD50 at 120 h [3] | Activity [4] | Activity [5] | Activity [6] | Redox potential [7] | further results
1 | O=C1C=C/C(=N/O)C(Br)=C1 | 18.2 days | 158% | 1090 mg/kg | Active | 6.4% | inactive | 0.532 V | 
2 | CN(C)c1ccc(/N=C2/C=CC(=O)C(Cl)=C2)cc1 |  |  | 100 mg/kg |  |  |  | 0.658 V | Survival [8]: 33.3 days; T/C [9]: 256%; Activity [10]: 9%; half-life [11]: 19.9 days; Activity [12]: Active; Activity [13]: inactive
3 | CC(=O)NC1=C/C(=N\c2ccc(N(C)C)cc2)C=CC1=O |  |  | 70 mg/kg |  |  |  | 0.58 V | Survival [14]: 26.8 days; T/C [15]: 194%; Activity [16]: Active; Activity [17]: 4.3%
4 | COC1=C/C(=N\c2ccc(N(C)C)cc2)C=CC1=O |  |  | 25 mg/kg |  |  |  | 0.561 V | Survival [18]: 19.3 days; T/C [19]: 181%; Activity [20]: 1.9%; Activity [21]: Active; Activity [22]: inactive
5 | O=C1C=CC(=Nc2ccc([O-])cc2)C=C1.[Na+] |  |  | 50 mg/kg |  |  |  |  | Survival [23]: 32.8 days; T/C [24]: 214%; Activity [25]: Active; Activity [26]: -2.2%
6 | O=C1C=CC(=NO)C=C1 | 17.8 days | 135% | 260 mg/kg | Active | -5.2% | inactive | 0.544 V | 

Source: ChEMBL document CHEMBL3271988, “Nitrogen analogues of 1,4-benzoquinones. Activities against the ascitic sarcoma 180 of mice” (J Med Chem, 1978)
